These results are taken from ChEMBL document CHEMBL1139352, “Synthesis and evaluation of novel inhibitors of Pim-1 and Pim-2 protein kinases” (J Med Chem, 2009).

Series [1] is described as follows: Inhibition of PKGalpha at 5 uM.
Series [2] addresses RAC-alpha serine/threonine-protein kinase (Homo sapiens) (UniProt P31749). Put plainly: Inhibition of AKT1 at 5 uM.
The target in series [3] is Rho-associated protein kinase 2 (Homo sapiens) (UniProt O75116). Put plainly: Inhibition of ROCK2 at 5 uM.
Sequence of Rho-associated protein kinase 2 (Homo sapiens) (O75116 whole entry, looked up): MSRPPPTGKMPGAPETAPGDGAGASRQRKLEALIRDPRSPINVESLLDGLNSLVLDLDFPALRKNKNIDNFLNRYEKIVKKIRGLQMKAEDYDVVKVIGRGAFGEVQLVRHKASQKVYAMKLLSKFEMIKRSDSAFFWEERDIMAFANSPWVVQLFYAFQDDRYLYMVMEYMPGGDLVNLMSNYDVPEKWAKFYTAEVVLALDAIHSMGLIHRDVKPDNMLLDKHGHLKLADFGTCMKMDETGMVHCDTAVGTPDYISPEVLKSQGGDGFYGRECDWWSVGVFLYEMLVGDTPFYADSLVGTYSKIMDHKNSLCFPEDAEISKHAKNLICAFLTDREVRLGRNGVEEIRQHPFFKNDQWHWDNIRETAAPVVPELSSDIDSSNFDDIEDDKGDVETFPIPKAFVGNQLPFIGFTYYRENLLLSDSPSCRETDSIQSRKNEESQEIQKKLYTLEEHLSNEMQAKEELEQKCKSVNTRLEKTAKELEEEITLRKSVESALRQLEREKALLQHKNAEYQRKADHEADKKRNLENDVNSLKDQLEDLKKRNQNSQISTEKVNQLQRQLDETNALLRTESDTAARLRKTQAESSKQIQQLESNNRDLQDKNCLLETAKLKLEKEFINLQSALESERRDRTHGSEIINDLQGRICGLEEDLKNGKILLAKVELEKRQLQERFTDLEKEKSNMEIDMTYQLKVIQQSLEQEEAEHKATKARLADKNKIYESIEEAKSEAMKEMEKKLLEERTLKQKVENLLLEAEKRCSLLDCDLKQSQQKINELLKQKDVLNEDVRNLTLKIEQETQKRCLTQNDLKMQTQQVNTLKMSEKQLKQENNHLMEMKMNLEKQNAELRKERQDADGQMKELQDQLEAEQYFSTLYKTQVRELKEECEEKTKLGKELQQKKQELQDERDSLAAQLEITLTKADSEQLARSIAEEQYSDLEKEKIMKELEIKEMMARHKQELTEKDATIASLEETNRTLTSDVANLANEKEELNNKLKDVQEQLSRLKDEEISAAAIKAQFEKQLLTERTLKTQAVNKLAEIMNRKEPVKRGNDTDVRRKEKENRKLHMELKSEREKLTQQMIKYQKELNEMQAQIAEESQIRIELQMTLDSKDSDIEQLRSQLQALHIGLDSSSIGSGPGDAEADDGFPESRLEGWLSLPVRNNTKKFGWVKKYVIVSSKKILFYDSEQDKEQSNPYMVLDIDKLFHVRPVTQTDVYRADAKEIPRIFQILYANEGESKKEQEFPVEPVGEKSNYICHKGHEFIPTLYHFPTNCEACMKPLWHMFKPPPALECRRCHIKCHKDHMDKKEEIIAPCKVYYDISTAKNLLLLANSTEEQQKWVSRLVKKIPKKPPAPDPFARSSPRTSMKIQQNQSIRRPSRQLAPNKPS
The target of series [4] is Insulin-like growth factor 1 receptor (Homo sapiens) (UniProt P08069). Put plainly: Inhibition of IGF1R at 5 uM.
Sequence of Insulin-like growth factor 1 receptor (Homo sapiens) (P08069 31-736 limits assumed): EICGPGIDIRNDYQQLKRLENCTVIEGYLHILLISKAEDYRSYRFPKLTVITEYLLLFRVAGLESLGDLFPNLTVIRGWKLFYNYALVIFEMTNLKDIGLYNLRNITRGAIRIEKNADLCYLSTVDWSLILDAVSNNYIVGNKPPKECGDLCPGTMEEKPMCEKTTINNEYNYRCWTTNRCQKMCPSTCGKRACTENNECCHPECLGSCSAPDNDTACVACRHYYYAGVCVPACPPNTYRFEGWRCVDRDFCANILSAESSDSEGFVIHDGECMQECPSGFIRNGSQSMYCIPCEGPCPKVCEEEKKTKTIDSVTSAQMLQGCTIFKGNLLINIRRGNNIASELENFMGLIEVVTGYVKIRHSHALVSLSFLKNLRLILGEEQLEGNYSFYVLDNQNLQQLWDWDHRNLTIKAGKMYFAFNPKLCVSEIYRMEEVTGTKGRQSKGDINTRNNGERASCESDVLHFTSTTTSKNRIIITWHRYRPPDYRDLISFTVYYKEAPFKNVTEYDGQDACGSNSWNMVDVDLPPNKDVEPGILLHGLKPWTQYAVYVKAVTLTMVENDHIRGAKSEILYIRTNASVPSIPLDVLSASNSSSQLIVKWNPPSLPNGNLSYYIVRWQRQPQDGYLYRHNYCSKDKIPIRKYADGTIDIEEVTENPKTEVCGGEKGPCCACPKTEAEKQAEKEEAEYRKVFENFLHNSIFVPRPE
Sequence of Insulin-like growth factor 1 receptor (Homo sapiens) (P08069 741-1367 limits assumed): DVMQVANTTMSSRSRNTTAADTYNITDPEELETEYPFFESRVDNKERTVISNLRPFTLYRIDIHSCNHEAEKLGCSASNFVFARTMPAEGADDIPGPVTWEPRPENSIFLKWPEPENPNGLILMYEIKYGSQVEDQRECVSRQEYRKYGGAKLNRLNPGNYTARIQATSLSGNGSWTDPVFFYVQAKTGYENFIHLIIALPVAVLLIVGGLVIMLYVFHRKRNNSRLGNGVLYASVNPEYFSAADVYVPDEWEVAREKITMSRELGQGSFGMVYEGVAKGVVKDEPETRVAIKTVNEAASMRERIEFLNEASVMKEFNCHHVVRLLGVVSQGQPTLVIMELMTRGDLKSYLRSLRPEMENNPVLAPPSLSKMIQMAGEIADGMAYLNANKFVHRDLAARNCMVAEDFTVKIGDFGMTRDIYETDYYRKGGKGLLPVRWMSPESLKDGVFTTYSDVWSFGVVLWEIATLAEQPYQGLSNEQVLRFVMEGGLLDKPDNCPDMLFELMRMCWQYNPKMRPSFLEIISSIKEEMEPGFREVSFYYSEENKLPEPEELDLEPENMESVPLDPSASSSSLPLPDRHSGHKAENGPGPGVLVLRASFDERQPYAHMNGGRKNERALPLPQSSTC
For series [5], the system named is Mus musculus. The series can be described thus: Toxicity in Swiss Webster mouse assessed as amylase level at 10 mg/kg, ip daily for 7 days measured after 7 days. It counts as organism-based. More on the design: dose 10 mg/kg, route intraperitoneal. The note with it: in vivo, 168 h.
Series [6] deals with Mus musculus. Put plainly: Toxicity in Swiss Webster mouse assessed as lymphocyte count at 10 mg/kg, ip daily for 7 days measured after 7 days. It counts as organism-based. More on the design: dose 10 mg/kg, route intraperitoneal. The note with it: in vivo, 168 h.
For series [7], the system named is Mus musculus. Put plainly: Toxicity in Swiss Webster mouse assessed as white blood cell count at 50 mg/kg, ip daily for 7 days measured after 7 days. It counts as organism-based. More on the design: dose 50 mg/kg, route intraperitoneal. To be noted: in vivo, 168 h. The method, boiled down: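 Six-week-old female Swiss Webster mice (about 25 g) received intraperitoneal injections daily for 7 days. Doses were 3, 10 or 50 mg/kg, with a vehicle group (30% PEG-400, 5% Tween-80, 65% DMSO). Values are reported as ranges per group.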

In series [8] the test system is Mus musculus. Put plainly: Toxicity in Swiss Webster mouse assessed as granulocyte count at 50 mg/kg, ip daily for 7 days measured after 7 days. It counts as organism-based. The arrangement: dose 50 mg/kg, route intraperitoneal. To be noted: in vivo, 168 h.
Series [9] has as its system Mus musculus. The series can be described thus: Toxicity in Swiss Webster mouse assessed as alkaline phosphatase level at 10 mg/kg, ip daily for 7 days measured after 7 days. More on the design: dose 10 mg/kg, route intraperitoneal. It counts as organism-based. The note with it: in vivo, 168 h.
Series [10] has as its system Mus musculus. Put plainly: Toxicity in Swiss Webster mouse assessed as alanine aminotransferase level at 3 mg/kg, ip daily for 7 days measured after 7 days. It counts as organism-based. More on the design: dose 3 mg/kg, route intraperitoneal. The note with it: in vivo, 168 h.
Series [11] concerns the target Mitogen-activated protein kinase 14 (Homo sapiens) (UniProt Q16539). Put plainly: Inhibition of p38alpha at 5 uM.
The target of series [12] is Tyrosine-protein kinase ABL1 (Homo sapiens) (UniProt P00519). Put plainly: Inhibition of ABL at 5 uM.
Sequence of Tyrosine-protein kinase ABL1 (Homo sapiens) (P00519 whole entry): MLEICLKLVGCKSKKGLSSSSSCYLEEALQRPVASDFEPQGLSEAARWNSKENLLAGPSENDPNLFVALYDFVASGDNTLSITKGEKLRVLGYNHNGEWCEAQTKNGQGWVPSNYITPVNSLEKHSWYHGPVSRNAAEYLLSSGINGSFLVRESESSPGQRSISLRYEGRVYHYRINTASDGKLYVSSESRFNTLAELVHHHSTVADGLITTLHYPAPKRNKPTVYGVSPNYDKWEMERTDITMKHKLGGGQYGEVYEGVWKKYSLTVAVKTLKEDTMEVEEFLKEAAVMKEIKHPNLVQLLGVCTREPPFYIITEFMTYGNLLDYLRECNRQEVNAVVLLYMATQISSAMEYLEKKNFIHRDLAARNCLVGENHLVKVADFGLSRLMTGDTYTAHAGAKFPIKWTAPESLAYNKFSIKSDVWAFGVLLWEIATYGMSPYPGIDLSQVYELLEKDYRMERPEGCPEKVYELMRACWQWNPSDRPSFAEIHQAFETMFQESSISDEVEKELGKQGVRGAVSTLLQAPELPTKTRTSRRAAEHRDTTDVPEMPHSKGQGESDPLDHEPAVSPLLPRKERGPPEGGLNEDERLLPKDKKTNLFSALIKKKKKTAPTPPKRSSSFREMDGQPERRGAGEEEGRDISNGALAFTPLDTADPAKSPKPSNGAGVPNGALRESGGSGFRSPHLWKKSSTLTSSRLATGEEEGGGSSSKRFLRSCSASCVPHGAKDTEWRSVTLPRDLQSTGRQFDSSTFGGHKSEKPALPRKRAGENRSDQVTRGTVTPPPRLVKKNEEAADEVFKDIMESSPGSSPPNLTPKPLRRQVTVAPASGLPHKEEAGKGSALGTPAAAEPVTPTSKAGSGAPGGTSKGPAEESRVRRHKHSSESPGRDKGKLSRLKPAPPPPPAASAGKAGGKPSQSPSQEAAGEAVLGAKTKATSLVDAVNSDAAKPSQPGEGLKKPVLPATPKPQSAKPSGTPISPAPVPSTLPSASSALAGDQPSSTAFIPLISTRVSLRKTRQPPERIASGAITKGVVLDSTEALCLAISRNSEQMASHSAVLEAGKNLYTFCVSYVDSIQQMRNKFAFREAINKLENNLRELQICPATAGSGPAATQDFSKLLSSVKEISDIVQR
Series [13] has as its system Mus musculus. Put plainly: Toxicity in Swiss Webster mouse assessed as alanine aminotransferase level at 10 mg/kg, ip daily for 7 days measured after 7 days. The arrangement: dose 10 mg/kg, route intraperitoneal. To be noted: in vivo, 168 h. It counts as organism-based.

Sequence of RAC-alpha serine/threonine-protein kinase (Homo sapiens) (P31749 whole entry): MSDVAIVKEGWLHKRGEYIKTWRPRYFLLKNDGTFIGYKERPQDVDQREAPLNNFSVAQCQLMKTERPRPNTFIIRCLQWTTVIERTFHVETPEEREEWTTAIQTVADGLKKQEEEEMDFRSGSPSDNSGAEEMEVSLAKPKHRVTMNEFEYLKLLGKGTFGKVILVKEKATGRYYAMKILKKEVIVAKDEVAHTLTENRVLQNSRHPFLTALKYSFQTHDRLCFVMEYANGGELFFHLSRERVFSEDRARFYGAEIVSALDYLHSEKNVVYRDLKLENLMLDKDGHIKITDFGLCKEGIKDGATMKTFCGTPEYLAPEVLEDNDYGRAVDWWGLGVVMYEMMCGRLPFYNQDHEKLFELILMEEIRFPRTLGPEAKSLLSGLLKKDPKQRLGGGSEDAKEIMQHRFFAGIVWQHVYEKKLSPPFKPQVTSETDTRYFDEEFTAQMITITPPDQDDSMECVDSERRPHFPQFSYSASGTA
Sequence of Mitogen-activated protein kinase 14 (Homo sapiens) (Q16539 whole entry): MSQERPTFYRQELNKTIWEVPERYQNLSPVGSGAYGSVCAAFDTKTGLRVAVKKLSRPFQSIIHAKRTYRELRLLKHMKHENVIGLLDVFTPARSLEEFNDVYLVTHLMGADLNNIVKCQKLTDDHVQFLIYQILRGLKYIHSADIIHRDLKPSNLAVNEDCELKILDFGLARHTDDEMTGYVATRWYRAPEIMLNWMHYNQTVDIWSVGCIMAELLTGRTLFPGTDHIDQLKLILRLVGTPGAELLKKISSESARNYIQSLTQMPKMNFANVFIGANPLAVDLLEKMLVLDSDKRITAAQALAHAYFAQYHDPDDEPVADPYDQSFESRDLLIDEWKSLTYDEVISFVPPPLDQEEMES

A word on the inhibition: it is the drop in the measured response relative to a control, in per cent. `CCCOc1ccc(/C=C2\SC(=O)NC2=O)cc1`: the inhibition was 0% in series [1]; 6% in series [2]; 5% in series [3]; -1% in series [4]; 0% in series [11]; 6% in series [12]. In addition, the Activity in the series on Mus musculus [5] is reported as 816 U/L; with Mus musculus [6] it was 3.94 ×10⁹ /L; with Mus musculus [7], 3.65 ×10⁹ /L; in the series with Mus musculus [8], 0.08 ×10⁹ /L; in the series with Mus musculus [9] it was 85 U/L; with Mus musculus [10] it was 40 U/L. Besides, the Activity in the series on Mus musculus [13] is on record as 44 U/L.
